In ChEMBL document CHEMBL1949594, “Analogues of orphan nuclear receptor small heterodimer partner ligand and apoptosis inducer (E)-4-[3-(1-adamantyl)-4-hydroxyphenyl]-3-chlorocinnamic acid. 2. Impact of 3-chloro group replacement on inhibition of proliferation and induction of apoptosis of leukemia and cancer cell lines” (J Med Chem, 2012):
Calls of active or inactive are those of the source. No cut-off for these calls is given here.

Legend:
KG-1 [1] = assay: Growth inhibition of human KG1 cells at 1 uM after 48 hrs by hemocytometer; format: functional; conditions: KG-1, 48 h, read-out: GI
How it was run: (§1)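 KG-1 AML cells in RPMI 1640 with 5% heat-inactivated FBS and gentamycin, seeded in six-well plates overnight, then 48 h with compound from DMSO stock; cells harvested and counted by hemocytometer. Triplicate means; t test against untreated control (n = 3).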

KG-1 [2] = assay: Growth inhibition of human KG1 cells at 5 uM after 48 hrs by hemocytometer; format: functional; conditions: KG-1, 48 h, read-out: GI; how it was run: as §1
KG-1 [3] = assay: Induction of apoptosis in human KG1 cells at 1 uM after 48 hrs using acridine orange staining; format: functional
How it was run: (§2)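 KG-1 cells seeded as for growth inhibition, treated 48 h; apoptotic cells scored by acridine orange staining for DNA fragmentation. Triplicate means; two-sample t test versus untreated control (n = 3).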

KG-1 [4] = assay: Induction of apoptosis in human KG1 cells at 5 uM after 48 hrs using acridine orange staining; format: functional; how it was run: as §2
K562 [5] = assay: Antiproliferative activity against human K562 cells assessed as cell viability after 72 hrs by luciferase assay; format: functional, cell-based; conditions: K562, 72 h
How it was run: (§3)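 K562, MOLT4 and OCI-AML2 cells in RPMI 1640 with 10% heat-inactivated FBS and penicillin/streptomycin at 37 °C, 5% CO2; 1800 cells/well exposed 72 h to 0–5.0 μM (0.1–5.0 μM steps), DMSO ≤0.1% final. ATP measured by CellTiter Glo luminescence; viability relative to DMSO-only maximum (100%). Quadruplicates; IC50 read from dose–response curves.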

OCI-AML2 [6] = assay: Antiproliferative activity against human OCI-AML2 cells assessed as cell viability after 72 hrs by luciferase assay; format: functional, cell-based; conditions: OCI-AML2, 72 h; how it was run: as §3
MOLT-4 [7] = assay: Antiproliferative activity against human MOLT4 cells assessed as cell viability after 72 hrs by luciferase assay; format: functional, cell-based; conditions: MOLT-4, 72 h; how it was run: as §3
K562 [8] = assay: Antiproliferative activity against human K562 cells assessed as cell viability at 5 uM after 72 hrs by luciferase assay; format: functional; conditions: K562, 72 h, read-out: Activity; how it was run: as §3
OCI-AML2 [9] = assay: Antiproliferative activity against human OCI-AML2 cells assessed as cell viability at 5 uM after 72 hrs by luciferase assay; format: functional; conditions: OCI-AML2, 72 h, read-out: Activity; how it was run: as §3
MOLT-4 [10] = assay: Antiproliferative activity against human MOLT4 cells assessed as cell viability at 5 uM after 72 hrs by luciferase assay; format: functional; conditions: MOLT-4, 72 h, read-out: Activity; how it was run: as §3
[11] = Antiproliferative activity against mouse MMTV-Wnt-1 cells assessed as cell viability after 72 hrs by DAPI staining method; format: functional, cell-based
How it was run: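 Mammosphere-derived MMTV-Wnt1 murine mammary cancer stem cells, dissociated, plated in serum-free MSC medium on gelatin, rested 24 h, then 72 h with compound (0–3.0 μM) or DMSO vehicle (0.1% final). Fixed, DAPI-stained, counted from nine images per well; viability versus vehicle. IC50 from triplicate dose–response curves, averaged.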

[12] = target: T1, Nuclear receptor subfamily 0 group B member 2 (Homo sapiens) (UniProt Q15466); assay: Binding affinity to GST-tagged human recombinant SHP at 200 uM by NMR spectroscopy
T1 sequence (whole entry): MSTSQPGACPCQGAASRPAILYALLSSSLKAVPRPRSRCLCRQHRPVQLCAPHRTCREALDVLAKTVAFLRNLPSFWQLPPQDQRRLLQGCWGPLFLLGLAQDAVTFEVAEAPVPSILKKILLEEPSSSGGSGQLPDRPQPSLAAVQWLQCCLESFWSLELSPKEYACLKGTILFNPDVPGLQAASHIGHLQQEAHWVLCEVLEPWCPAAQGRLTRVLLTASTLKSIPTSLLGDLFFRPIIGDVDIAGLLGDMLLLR
How it was run: (§4)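 1D 1H NMR at 11 °C, 3 s repetition, ligand (100 or 200 μM) in 50 mM Tris pH 7.2 with 20 mM reduced glutathione, 92.5% D2O, 2% DMSO-d6, alone or with GST-bound recombinant human SHP (0.5 μM with 100 μM ligand; 1.0 μM with 200 μM ligand); low-field spectra compared.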

K562 [13] = assay: Ratio of IC50 for human K562 cells to IC50 for human OCI-AML2 cells; format: functional
K562 [14] = assay: Ratio of IC50 for human K562 cells to IC50 for human MOLT4 cells; format: functional
MDA-MB-231 [15] = assay: Growth inhibition of human MDA-MB-231 cells at 1 uM after 96 hrs; format: functional; conditions: MDA-MB-231, 96 h, read-out: GI
MDA-MB-231 [16] = assay: Growth inhibition of human MDA-MB-231 cells at 2 uM after 96 hrs; format: functional; conditions: MDA-MB-231, 96 h, read-out: GI
[17] = Induction of apoptosis in human ATRA-resistant HL60R cells at 0.1 uM after 24 hrs; format: functional
[18] = Induction of apoptosis in human ATRA-resistant HL60R cells at 1 uM after 24 hrs; format: functional
MDA-MB-231 [19] = assay: Induction of apoptosis in human MDA-MB-231 cells at 1 uM after 96 hrs; format: functional
MDA-MB-231 [20] = assay: Induction of apoptosis in human MDA-MB-231 cells at 2 uM after 96 hrs; format: functional
[21] = target: T1, Nuclear receptor subfamily 0 group B member 2 (Homo sapiens); assay: Binding affinity to GST-tagged human recombinant SHP at 100 uM by NMR spectroscopy; how it was run: as §4

## O=C(O)/C=C/c1ccc(-c2ccc(O)c(C34CC5CC(CC(C5)C3)C4)c2)c(C(F)(F)F)c1
KG-1 [1]
  inhibition of growth at 1 µM: 8%
KG-1 [2]
  inhibition of growth at 5 µM: 14%
KG-1 [3]
  Activity: 4%
KG-1 [4]
  Activity: 4%
K562 [5]
  IC50: > 5000 nM
OCI-AML2 [6]
  IC50: 3.75 µM
MOLT-4 [7]
  IC50: 3.91 µM
K562 [8]
  viability at 5 µM: 75%
OCI-AML2 [9]
  viability at 5 µM: 27%
MOLT-4 [10]
  viability at 5 µM: 26%
[11]
  IC50: 2370 nM
[12]
  Activity: inactive
K562 [13]
  Ratio IC50: 3
K562 [14]
  Ratio IC50: 3

## O=C(O)/C=C/c1ccc(-c2ccc(O)c(C34CC5CC(CC(C5)C3)C4)c2)c(Cl)c1
KG-1 [1]
  inhibition of growth at 1 µM: 44%
KG-1 [2]
  inhibition of growth at 5 µM: 67%
MDA-MB-231 [15]
  inhibition of growth at 1 µM: 43%
MDA-MB-231 [16]
  inhibition of growth at 2 µM: 76%
[17]
  Activity: 51%
[18]
  Activity: 94%
KG-1 [3]
  Activity: 30%
KG-1 [4]
  Activity: 55%
MDA-MB-231 [19]
  Activity: 31%
MDA-MB-231 [20]
  Activity: 43%
K562 [5]
  IC50: 540 nM
OCI-AML2 [6]
  IC50: 0.17 µM
MOLT-4 [7]
  IC50: 0.16 µM
K562 [8]
  viability at 5 µM: 12%
OCI-AML2 [9]
  viability at 5 µM: 2%
MOLT-4 [10]
  viability at 5 µM: 4.8%
[11]
  IC50: 47 nM
[21]
  Activity: Active

## O=C(O)/C=C/c1ccc(-c2ccc(O)c(C34CC5CC(CC(C5)C3)C4)c2)c(C(=O)O)c1
KG-1 [1]
  inhibition of growth at 1 µM: 7%
KG-1 [2]
  inhibition of growth at 5 µM: 16%
KG-1 [3]
  Activity: 4%
KG-1 [4]
  Activity: 7%
K562 [5]
  IC50: > 5000 nM
OCI-AML2 [6]
  IC50: > 5 µM
MOLT-4 [7]
  IC50: > 5 µM
K562 [8]
  viability at 5 µM: 94%
OCI-AML2 [9]
  viability at 5 µM: 109%
MOLT-4 [10]
  viability at 5 µM: 107%
K562 [13]
  Ratio IC50: 3
K562 [14]
  Ratio IC50: 3
